Reference: paper PMC2895358 (Journal of Medicinal Chemistry, 2010)

Key:
cruzain [1] = molecular target: T1, cruzain (Trypanosoma cruzi, UniProt P25779); assay: Cruzain inhibition assay; assay type: biochemical; conditions: for time-dependence of cruzain inhibition over incubation: incubation 0 to 240 min, 1 μM of 8, 10 μM of 11, 10 uM of 4, 100 uM of 5
cruzain [2] = molecular target: T1, cruzain; assay: LC/MS stability of compounds in the presence or absence of cruzain; assay type: physicochemical; conditions: for behaviour as cruzain substrate: LC/MS and time-dependence assay
How it was run: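 Test compound solutions in 2 mM Bis Tris pH 5.8, with or without 100 nM cruzain, analysed by LC/MS at time points from 30 min to 24 h, with elution monitored at 254 nm, to detect degradation and whether cruzain catalyses it. In a separate run, cruzain activity was followed after incubation with test compound (1 or 10 μM) from 0 to 240 min.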

cruzain [3] = molecular target: T1, cruzain; assay: In vitro activity of compound 11 and representative analogues against cruzain; assay type: biochemical

T1 sequence (P25779 123-337 limits assumed): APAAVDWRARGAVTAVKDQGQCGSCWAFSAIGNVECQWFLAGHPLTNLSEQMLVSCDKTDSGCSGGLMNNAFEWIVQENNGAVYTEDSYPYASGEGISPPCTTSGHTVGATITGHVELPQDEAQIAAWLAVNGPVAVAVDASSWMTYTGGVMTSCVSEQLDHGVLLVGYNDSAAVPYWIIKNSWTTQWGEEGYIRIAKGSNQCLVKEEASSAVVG

Row | Compound | Ki (cruzain [1]) [nM] | time-dependence of cruzain inhibition over incubation (cruzain [1]) | stability by LC/MS in the absence of cruzain (cruzain [2]; 2 mM Bis Tris pH 5.8, no cruzain, one day) | behaviour as cruzain substrate (cruzain [2]) | IC50 (cruzain [3]) [nM]
1 | O=C(CNC(=O)c1ccccc1)OC(C(=O)Nc1cc(C(F)(F)F)ccc1Cl)c1ccccc1 (stereo not drawn) [Compound 8] | 65 | clear time-dependent effect |  |  | 
2 | O=C(CNC(=O)c1ccc(Cl)cc1)OC(C(=O)Nc1ccc(Cl)cc1C(F)(F)F)c1ccccc1 (stereo not drawn) [Compound 11] |  | clear time-dependent effect | still observed in solution even after one day of incubation | identified as a cruzain substrate | 260
3 | COc1ccc(Cl)cc1NC(=O)COC(=O)C(CC(C)C)N1C(=O)C2CC=CCC2C1=O (stereo not drawn) [Compound 4] | 1600 |  |  | did not behave as substrates | 
4 | CC(C)C(NC(=O)c1ccco1)C(=O)NCC(c1ccco1)N1CCCCC1 (stereo not drawn) [Compound 5] |  |  |  | did not behave as substrates | 
